Active and inactive are the calls of the source. The calls are words filed in the database; no cut-off is given here.

Data set [1] has as its system Mus musculus. Description: Effect on spermatogenesis in CD-1 mouse assessed as abnormality in spermatid translocation at 5 mg/kg/day, po for 7 days measured after 4 weeks post-cessation of drug treatment by hematoxylin counter-staining based analysis. In kind it is functional, organism-based. The settings on record: time 5.0 weeks.
The test system of data set [2] is Mus musculus. Description: Effect on spermatogenesis in CD-1 mouse assessed as reduction in sperm count administered as Avicel formulation at 10 mg/kg/day, po for 28 days consecutively measured on day 1 post-cessation of drug treatment by hemocytometry relative to control. In kind it is functional. Details: scale not given: the % may be the effect or the level left. The settings on record: time 29 day.

In data set [3] the test system is Mus musculus. The data set can be described thus: Effect on spermatogenesis in CD-1 mouse assessed as sperm count at 10 mg/kg/day, po for 2 weeks measured on day 1 post-cessation of drug treatment by hemocytometry (reference value: 41.80 +/- 7.92 x 10^6No_unit). The settings on record: time 15 day. In kind it is functional.
Data set [4] concerns the target T1, Retinoic acid receptor alpha (Homo sapiens, UniProt P10276).
T1 sequence (P10276 whole entry): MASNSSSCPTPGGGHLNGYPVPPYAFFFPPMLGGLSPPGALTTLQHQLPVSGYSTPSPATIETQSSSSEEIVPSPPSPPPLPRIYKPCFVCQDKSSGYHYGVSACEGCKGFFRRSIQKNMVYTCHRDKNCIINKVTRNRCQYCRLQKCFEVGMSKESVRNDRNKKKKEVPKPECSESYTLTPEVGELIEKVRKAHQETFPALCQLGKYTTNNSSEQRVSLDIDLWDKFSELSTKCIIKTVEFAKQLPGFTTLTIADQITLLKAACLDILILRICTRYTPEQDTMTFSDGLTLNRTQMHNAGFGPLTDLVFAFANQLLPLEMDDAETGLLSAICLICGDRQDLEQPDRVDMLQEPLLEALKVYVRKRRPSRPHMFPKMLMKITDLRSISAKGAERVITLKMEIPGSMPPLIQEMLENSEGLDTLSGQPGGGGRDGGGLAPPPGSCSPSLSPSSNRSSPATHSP
The data set can be described thus: Antagonist activity at recombinant human RAR-alpha expressed in mammalian cells in presence of 9-cis-RA by luciferase reporter gene based transactivation assay. In kind it is cell-based. The gist of the method:
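Compounds 8-point dose response in triplicate, DMSO final 0.4%; overnight at 37 °C, 5% CO2; luminescence after 30 min detection reagent. IC50 by four-parameter logistic fit; agonist-free wells set background.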

Data set [5] concerns Mus musculus. Description: Effect on spermatogenesis in CD-1 mouse assessed as abnormality in spermatid translocation at 10 mg/kg/day, po for 2 weeks measured measured after 4 weeks post-cessation of drug treatment by hematoxylin counter-staining based analysis. It is filed as functional, organism-based. Particulars: time 6.0 weeks. The gist of the method: (§1)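 CD1 males given 10 mg/kg/day orally for 2 weeks dissolved in 20% aqueous Kollisolv (n = 10 per time point); vehicle-only controls n = 5. Testes collected one day or 4 weeks after cessation, fixed in 4% paraformaldehyde or Bouin's, paraffin-embedded, PAS-stained with hematoxylin counterstain and tubules staged by bright-field microscopy.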

In data set [6] the test system is Mus musculus. Description: Effect on spermatogenesis in CD-1 mouse assessed as sperm count at 10 mg/kg/day, po for 2 weeks measured after 4 weeks post-cessation of drug treatment by hemocytometry (reference value: 50.30 +/- 5.90 x 10^6No_unit). In kind it is functional. The settings on record: time 6 weeks.
The nature of data set [7]: Metabolic stability in CD-1 mouse intestinal microsomes assessed as compound remaining at 2 x 10^-6 M in presence of NADPH measured for 60 mins. It is filed as ADME, Intestine, Microsome. Particulars: dose 2 10^-6M, read-out: Stability. An outline of the steps:
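Male CD-1 mouse intestinal microsomes with NADPH, compound at 2.0 ×10−6 M, 60 min; percent parent remaining.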

Data set [8] deals with Mus musculus. The data set can be described thus: Effect on fertility in CD-1 mouse assessed as size of embryonic litters formed post-cessation of drug treatment at 5 mg/kg/day, po for 7 days followed by drug cessation and initiation of mating for 2 weeks. In kind it is functional. The settings on record: time 3 weeks.
The subject of data set [9] is Mus musculus. The data set can be described thus: Effect on spermatogenesis in CD-1 mouse assessed as abnormality in spermatid release at 10 mg/kg/day, po for 2 weeks measured measured after 4 weeks post-cessation of drug treatment by hematoxylin counter-staining based analysis. It is filed as functional, organism-based. Particulars: time 6.0 weeks. An outline of the steps:
as §1

As to `Cc1ccc(C2=CC(C)(C)Oc3ccc(C(=O)Nc4ccc(C(=O)O)cc4)cc32)cc1`, the outcome in the data set with Mus musculus [1], in the data set on Mus musculus [5] and with Mus musculus [9] was inactive. Besides, the Activity with Mus musculus [2] was around 56%; in the data set with Mus musculus [3], 37.2 10^6No_unit; in the data set on Mus musculus [6], 44.75 10^6No_unit; in the data set on Mus musculus [8], 12.15. Moreover, the IC50 in data set [4] was found to be 4.6 nM. Besides, the remaining at 1 h, 2 µM in [7] was found to be 100%.

Values taken from ChEMBL document CHEMBL5634116, “Strategies for developing retinoic acid receptor alpha-selective antagonists as novel agents for male contraception” (Eur J Med Chem, 2023).
